Data as given in ChEMBL document CHEMBL4118112, “Synthesis and Evaluation of the First Fluorescent Antagonists of the Human P2Y2 Receptor Based on AR-C118925” (J Med Chem, 2018).
The source made the active and inactive calls. The rule behind the calls is not given here.

How the values were obtained:
P2Y purinoceptor 2 [1] = target: T1, P2Y purinoceptor 2 (Homo sapiens, UniProt P41231); assay: (§1) Antagonist activity at human P2Y2R expressed in human 1321N1 cells assessed as inhibition of UTPgammaS-activated calcium-mobilization preincubated for 45 mins measured every 1.52 secs for 200 secs after the addition of UTPgammaS at 15 secs by fluo-4AM-based fluorescence assay; format: functional, cell-based
T1 sequence (P41231 whole entry): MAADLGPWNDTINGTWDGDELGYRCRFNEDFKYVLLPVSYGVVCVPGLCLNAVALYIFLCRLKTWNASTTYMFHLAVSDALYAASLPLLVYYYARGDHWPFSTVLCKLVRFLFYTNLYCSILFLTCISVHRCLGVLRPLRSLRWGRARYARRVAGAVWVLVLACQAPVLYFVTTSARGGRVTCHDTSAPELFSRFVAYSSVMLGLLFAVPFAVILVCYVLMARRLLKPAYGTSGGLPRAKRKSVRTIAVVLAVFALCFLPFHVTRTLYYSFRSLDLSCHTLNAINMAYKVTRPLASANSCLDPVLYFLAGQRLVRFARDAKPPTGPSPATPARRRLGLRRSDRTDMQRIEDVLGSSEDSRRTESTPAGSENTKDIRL
In short: (§2)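 hP2Y2R in 1321N1 astrocytoma cells. Calcium mobilization was driven by UTPγS. Single-concentration lines: compound at 10 µM, inhibition scored against the 0.1 µM UTPγS response (n=3). For the pKb line, the UTPγS concentration-response curve was run with a single antagonist concentration added, and pKb was calculated from the curve shift with the Gaddum equation.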

P2Y purinoceptor 2 [2] = target: T1, P2Y purinoceptor 2; assay: as §1, with “calcium-mobilization at 10 uM” for “calcium-mobilization”, “assay relative to UTPgammaS” for “assay”; format: functional, cell-based; in short: as §2
P2Y purinoceptor 2 [3] = target: T1, P2Y purinoceptor 2; assay: Binding affinity to recombinant human N-terminal NLuc-tagged P2Y2R expressed in human 1321N1 cells incubated for 1 hr in presence of AR-C118925 by furimazine-based NanoBRET assay; format: cell-based
In short: (§3)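 N-terminally NanoLuc-tagged hP2Y2R was stably expressed in 1321N1 cells. Cells were treated with increasing concentrations of fluorescent conjugate, or a fixed 10 µM for screening, with or without 10 µM AR-C118925 to define nonspecific binding. Furimazine substrate was then added and the BRET signal read. pKd came from saturation binding curves; mean ± SEM of separate experiments.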

P2Y purinoceptor 2 [4] = target: T1, P2Y purinoceptor 2; assay: Displacement of (E)-2-((5-(7-Chloro-2-((3-((2-(6-(3-(5,5-difluoro-7,9-dimethyl-5H-5-lambda4,6-lambda4-dipyrrolo[1,2-c:2,1-f ][1,3,2]diazaborinin-3-yl)-propanamido)hexanamido)ethyl)amino)-3-oxopropyl)amino)-4Hbenzo[5,6]cyclohepta[1,2-d]thiazol-4-yl)-2-oxo-4-thioxo-3,4-dihydropyrimidin-1(2H)-yl)methyl)-N-(1H-tetrazol-5-yl)thiazole-4-carboxamide from human N-terminal NLuc-tagged P2Y2R expressed in human 1321N1 cells incubated for 1 hr by furimazine-based NanoBRET assay; format: cell-based
In short: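 Competition binding in 1321N1 cells expressing N-terminal NanoLuc-hP2Y2R. The fluorescent tracer was used at 1 µM (or the bodipy A tracer at 100 nM) against increasing concentrations of unlabeled ligand. After furimazine addition the BRET signal was read and pKi estimated; mean ± SEM of separate experiments.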

P2Y purinoceptor 2 [5] = target: T1, P2Y purinoceptor 2; assay: Binding affinity to recombinant human N-terminal NLuc-tagged P2Y2R expressed in human 1321N1 cells at 10 uM incubated for 1 hr in presence of AR-C118925 by furimazine-based NanoBRET assay; format: cell-based; in short: as §3
P2Y purinoceptor 2 [6] = target: T1, P2Y purinoceptor 2; assay: Binding affinity to human P2Y2R expressed in human 1321N1 cells assessed as localized membrane fluorescence at 100 nM after 30 mins by confocal microscopy; format: cell-based
In short: (§4)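 1321N1 astrocytoma cells expressing untagged hP2Y2R were given 100 nM fluorescent ligand and incubated 30 min at 37°C, with or without 10 µM AR-C118925 (1). Single equatorial confocal images were then taken with the fluorescent ligand and/or antagonist still present. Membrane and intracellular fluorescence were examined; images are representative of 4 experiments.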

[7] = Drug uptake in human 1321N1 cells assessed as intracellular fluorescence at 100 nM after 30 mins by confocal microscopy; format: ADME, cell-based; conditions: 0.5 h, 0.1 µM; in short: as §4
P2Y purinoceptor 2 [8] = target: T1, P2Y purinoceptor 2; assay: Antagonist activity at human P2Y2R expressed in human 1321N1 cells assessed as inhibition of UTPgammaS-activated calcium-mobilization at 10 uM preincubated for 45 mins measured every 1.52 secs for 200 secs after the addition of UTPgammaS at 15 secs by fluo-4AM-based fluorescence assay; format: functional, cell-based; in short: as §2
P2Y purinoceptor 2 [9] = target: T1, P2Y purinoceptor 2; assay: Binding affinity to human P2Y2R expressed in human 1321N1 cells assessed as localized membrane fluorescence at 100 nM after 30 mins in presence of AR-C118925 by confocal microscopy; format: cell-based; in short: as §4

## COCCNc1nc2c(s1)C=Cc1cc(Cl)ccc1C2c1cn(C)c(=O)[nH]c1=S (stereo in doubt; 20)
P2Y purinoceptor 2 [1]
  pKb: 6.63

## Cn1cc(C2c3ccc(Cl)cc3C=Cc3sc(NCc4ccccc4)nc32)c(=S)[nH]c1=O (configuration not stated)
P2Y purinoceptor 2 [2]
  inhibition: < 50%

## Cc1ccc2c(c1)C=Cc1cc(C)ccc1C2c1cn(Cc2cc(C(=O)NCCNC(=O)COc3ccc(/C=C/C4=[N+]5C(=Cc6ccc(-c7cccs7)n6[B-]5(F)F)C=C4)cc3)cc(C(=O)Nc3nnn[nH]3)c2)c(=O)[nH]c1=S
P2Y purinoceptor 2 [3]
  Kd: 2750 nM

## O=c1[nH]c(=S)c(C2c3ccccc3CCc3ccccc32)cn1[C@@H]1O[C@H](COP(=O)(O)OP(=O)(O)C(Cl)(Cl)P(=O)(O)O)[C@@H](O)[C@H]1O
P2Y purinoceptor 2 [4]
  Ki: 83.2 nM
  inhibition: Dose-dependent effect
P2Y purinoceptor 2 [1]
  pKb: 6.59

## Cn1cc(C2c3ccc(Cl)cc3C=Cc3sc(N)nc32)c(=S)[nH]c1=O (configuration not stated)
P2Y purinoceptor 2 [1]
  pKb: 6.56

## CCOCCNc1nc2c(s1)C=Cc1cc(Cl)ccc1[C@H]2c1cn(C)c(=O)[nH]c1=S
P2Y purinoceptor 2 [4]
  inhibition: Dose-dependent effect
P2Y purinoceptor 2 [1]
  pKb: 6.74 to 6.78

## Cc1ccc2c(c1)C=Cc1cc(C)ccc1C2c1cn(Cc2cc(C(=O)NCCOCCOCCNC(=O)COc3ccc(/C=C/C4=[N+]5C(=Cc6ccc(-c7cccs7)n6[B-]5(F)F)C=C4)cc3)cc(C(=O)Nc3nnn[nH]3)c2)c(=O)[nH]c1=S
P2Y purinoceptor 2 [3]
  Kd: 759 nM

## Cn1cc(C2c3ccc(Cl)cc3C=Cc3sc(NCCOc4ccccc4)nc32)c(=S)[nH]c1=O (configuration not stated)
P2Y purinoceptor 2 [2]
  inhibition: < 50%

## Cc1ccc2c(c1)C=Cc1cc(C)ccc1C2c1cn(Cc2nc(C(=O)Nc3nnn[nH]3)cs2)c(=O)[nH]c1=S
P2Y purinoceptor 2 [4]
  Ki: 129 nM
  inhibition: Dose-dependent effect
P2Y purinoceptor 2 [1]
  pKb: 7.11

## CCOCCNc1nc2c(s1)C=Cc1cc(Cl)ccc1[C@@H]2c1cn(C)c(=O)[nH]c1=S
P2Y purinoceptor 2 [4]
  inhibition: Dose-dependent effect
P2Y purinoceptor 2 [2]
  inhibition: < 50%
P2Y purinoceptor 2 [1]
  pKb: < 5

## Cc1cc(C)n2c1C=C1C=CC(CCC(=O)NCCCCCC(=O)NCCNC(=O)CCNc3nc4c(s3)C=Cc3cc(Cl)ccc3C4c3cn(C)c(=O)[nH]c3=S)=[N+]1[B-]2(F)F (configuration not stated)
P2Y purinoceptor 2 [5]
  Activity: Active
P2Y purinoceptor 2 [4]
  Ki: 398 nM
  inhibition: Dose-dependent effect
P2Y purinoceptor 2 [3]
  Kd: 2140 nM
P2Y purinoceptor 2 [1]
  pKb: 6.3

## O=C(CCCCCNC(=O)COc1ccc(/C=C/C2=[N+]3C(=Cc4ccc(-c5cccs5)n4[B-]3(F)F)C=C2)cc1)NCCNC(=O)CCNc1nc2c(s1)C=Cc1cc(Cl)ccc1C2c1cn(Cc2nc(C(=O)Nc3nnn[nH]3)cs2)c(=O)[nH]c1=S (configuration not stated)
P2Y purinoceptor 2 [6]
  Activity: Active
[7]
  Drug uptake: Not Active
P2Y purinoceptor 2 [3]
  Kd: 129 nM
P2Y purinoceptor 2 [8]
  pKb: 5.69
P2Y purinoceptor 2 [9]
  Activity: inactive

## Cn1cc(C2c3ccc(Cl)cc3C=Cc3sc(Nc4ccccc4)nc32)c(=S)[nH]c1=O (configuration not stated)
P2Y purinoceptor 2 [2]
  inhibition: < 50%

## COCCNc1nc2c(s1)C=Cc1cc(Cl)ccc1C2c1cn(C)c(=O)[nH]c1=S (racemic)
P2Y purinoceptor 2 [1]
  pKb: 6.6

## Cc1ccc2c(c1)C=Cc1cc(C)ccc1C2c1cn(C)c(=O)[nH]c1=S
P2Y purinoceptor 2 [2]
  inhibition: < 50%

## Cn1cc(C2c3ccc(Cl)cc3C=Cc3sc(-c4ccccc4)nc32)c(=S)[nH]c1=O (configuration not stated)
P2Y purinoceptor 2 [2]
  inhibition: < 50%

## CN1CCN(c2nc3c(s2)C=Cc2cc(Cl)ccc2C3c2cn(C)c(=O)[nH]c2=S)CC1 (configuration not stated)
P2Y purinoceptor 2 [2]
  inhibition: < 50%

## Cc1nc2c(s1)C=Cc1cc(Cl)ccc1C2c1cn(C)c(=O)[nH]c1=S (configuration not stated)
P2Y purinoceptor 2 [4]
  Ki: 1550 nM
  inhibition: Dose-dependent effect
P2Y purinoceptor 2 [1]
  pKb: 5.99

## Cn1cc(C2c3ccc(Cl)cc3C=Cc3sc(N4CCCCC4)nc32)c(=S)[nH]c1=O (configuration not stated)
P2Y purinoceptor 2 [2]
  inhibition: < 50%

## CCOCCNc1nc2c(s1)C=Cc1cc(Cl)ccc1C2c1cn(C)c(=O)[nH]c1=S (racemic)
P2Y purinoceptor 2 [1]
  pKb: 6.73

## Cn1cc(C2c3ccc(Cl)cc3C=Cc3sc(NCCc4ccccc4)nc32)c(=S)[nH]c1=O (configuration not stated)
P2Y purinoceptor 2 [2]
  inhibition: < 50%

## CC(C)OCCNc1nc2c(s1)C=Cc1cc(Cl)ccc1C2c1cn(C)c(=O)[nH]c1=S (configuration not stated)
P2Y purinoceptor 2 [1]
  pKb: 6.49

## Cc1cc(C)n2c1C=C1C=CC(CCC(=O)NCCNC(=O)CCNc3nc4c(s3)C=Cc3cc(Cl)ccc3C4c3cn(Cc4nc(C(=O)Nc5nnn[nH]5)cs4)c(=O)[nH]c3=S)=[N+]1[B-]2(F)F (configuration not stated)
P2Y purinoceptor 2 [3]
  Kd: 89.1 nM

## Cc1ccc2c(c1)C=Cc1cc(C)ccc1C2c1cn(Cc2ccc(C(=O)Nc3nnn[nH]3)o2)c(=O)[nH]c1=S
P2Y purinoceptor 2 [4]
  inhibition: Dose-dependent effect

## O=c1ccn([C@@H]2O[C@H](COP(=O)(O)OP(=O)(O)OP(=O)(O)S)[C@@H](O)[C@H]2O)c(=O)[nH]1 (some centres not stated)
P2Y purinoceptor 2 [4]
  Ki: 3470 nM
  inhibition: Dose-dependent effect

## O=C(CCNc1nc2c(s1)C=Cc1cc(Cl)ccc1C2c1cn(Cc2nc(C(=O)Nc3nnn[nH]3)cs2)c(=O)[nH]c1=S)NCCNC(=O)COc1ccc(/C=C/C2=[N+]3C(=Cc4ccc(-c5cccs5)n4[B-]3(F)F)C=C2)cc1 (configuration not stated)
P2Y purinoceptor 2 [3]
  Kd: 891 nM

## Cn1cc(C2c3ccc(Cl)cc3C=Cc3sc(N4CCOCC4)nc32)c(=S)[nH]c1=O (configuration not stated)
P2Y purinoceptor 2 [2]
  inhibition: < 50%

## Cc1cc(C)n2c1C=C1C=CC(CCC(=O)NCCNC(=O)CCNc3nc4c(s3)C=Cc3cc(Cl)ccc3C4c3cn(C)c(=O)[nH]c3=S)=[N+]1[B-]2(F)F (configuration not stated)
P2Y purinoceptor 2 [5]
  Activity: Active
P2Y purinoceptor 2 [3]
  Kd: 12300 nM

## COCCNc1nc2c(s1)C=Cc1cc(Cl)ccc1C2c1cn(C)c(=O)[nH]c1=S (stereo in doubt; 21)
P2Y purinoceptor 2 [1]
  pKb: 5.82

## Cc1nc2c(s1)C=Cc1cc(Cl)ccc1C2c1cn(Cc2nc(C(=O)Nc3nnn[nH]3)cs2)c(=O)[nH]c1=S (configuration not stated)
P2Y purinoceptor 2 [1]
  pKb: 6.48

## Cc1ccc2c(c1)C=Cc1cc(C)ccc1C2c1cn(Cc2nc(C(=O)O)cs2)c(=O)[nH]c1=S
P2Y purinoceptor 2 [1]
  pKb: 6.43

## Cc1cc(C)n2c1C=C1C=CC(CCC(=O)NCCCCCC(=O)NCCOCCOCCNC(=O)CCNc3nc4c(s3)C=Cc3cc(Cl)ccc3C4c3cn(C)c(=O)[nH]c3=S)=[N+]1[B-]2(F)F (configuration not stated)
P2Y purinoceptor 2 [5]
  Activity: Active
P2Y purinoceptor 2 [3]
  Kd: 4170 nM
